Reference: ChEMBL document CHEMBL1138921, “Discovery of 3,5-bis(trifluoromethyl)benzyl L-arylglycinamide based potent CCR2 antagonists” (Bioorg Med Chem Lett, 2006)
Values belong to the compound of their own block, whether it stands above or below them.

Assays:
[1] = target: T1, C-C chemokine receptor type 2 (Homo sapiens, UniProt P41597); test: Displacement of [125I]MCP1 from human CCR2 expressed in CHO cells; assay type: cell-based
In short: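 Competition binding: CHO cells stably expressing human CCR2b (5 × 10⁴) incubated with ¹²⁵I-hMCP-1 (20–50 pM) plus varied unlabeled competitor, 60 min, room temperature, in 50 mM HEPES, 5 mM MgCl₂, 1 mM CaCl₂, pH 7.4. Ended by filtration through polyethyleneimine-soaked GF/B filters, washed with 25 mM HEPES pH 7.5/500 mM NaCl. Values given as IC₅₀ or % inhibition at 1 µM.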

[2] = target: T2, C-C chemokine receptor type 1 (Homo sapiens) (UniProt P32246); test: (§1) Binding affinity to CCR1
T2 sequence (whole entry): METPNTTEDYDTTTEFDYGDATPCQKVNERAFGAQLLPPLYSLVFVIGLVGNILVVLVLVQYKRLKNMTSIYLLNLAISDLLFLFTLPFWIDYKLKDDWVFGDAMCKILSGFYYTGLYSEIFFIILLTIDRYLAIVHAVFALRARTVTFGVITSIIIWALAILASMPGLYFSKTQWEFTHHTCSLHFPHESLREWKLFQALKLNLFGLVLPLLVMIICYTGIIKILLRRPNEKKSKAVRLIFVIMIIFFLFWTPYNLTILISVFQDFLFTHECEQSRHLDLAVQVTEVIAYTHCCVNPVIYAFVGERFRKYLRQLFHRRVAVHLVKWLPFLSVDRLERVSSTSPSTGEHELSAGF

[3] = target: T3, C-C chemokine receptor type 1 (Homo sapiens, UniProt P32246); test: as §1
T3 sequence (P32246 whole entry): T2 sequence (whole entry)

[4] = target: T4, C-C chemokine receptor type 3 (Homo sapiens) (UniProt P51677); test: (§2) Binding affinity to CCR3
T4 sequence (whole entry): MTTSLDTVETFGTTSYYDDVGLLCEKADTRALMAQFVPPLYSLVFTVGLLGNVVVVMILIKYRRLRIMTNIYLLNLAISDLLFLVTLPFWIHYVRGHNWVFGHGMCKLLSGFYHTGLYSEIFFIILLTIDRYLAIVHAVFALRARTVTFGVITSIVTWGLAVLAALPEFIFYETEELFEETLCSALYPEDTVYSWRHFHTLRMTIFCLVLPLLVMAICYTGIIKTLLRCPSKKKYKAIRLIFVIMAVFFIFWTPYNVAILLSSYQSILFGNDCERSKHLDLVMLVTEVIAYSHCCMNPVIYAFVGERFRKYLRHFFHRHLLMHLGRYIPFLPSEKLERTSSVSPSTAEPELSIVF

[5] = target: T5, C-C chemokine receptor type 3 (Homo sapiens, UniProt P51677); test: as §2
T5 sequence (P51677 whole entry): T4 sequence (whole entry)

[6] = target: T6, C-C chemokine receptor type 4 (Homo sapiens) (UniProt P51679); test: (§3) Binding affinity to CCR4
T6 sequence (whole entry): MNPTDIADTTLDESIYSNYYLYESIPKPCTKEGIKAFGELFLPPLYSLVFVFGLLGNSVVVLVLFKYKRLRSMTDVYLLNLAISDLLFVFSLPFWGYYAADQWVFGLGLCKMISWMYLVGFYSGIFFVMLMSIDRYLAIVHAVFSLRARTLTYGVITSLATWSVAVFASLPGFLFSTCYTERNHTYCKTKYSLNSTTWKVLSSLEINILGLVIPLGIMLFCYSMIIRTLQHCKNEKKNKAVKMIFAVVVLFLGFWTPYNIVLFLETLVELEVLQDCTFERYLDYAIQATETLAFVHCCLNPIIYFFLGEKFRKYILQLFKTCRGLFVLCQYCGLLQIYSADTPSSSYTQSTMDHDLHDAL

[7] = target: T7, C-C chemokine receptor type 4 (Homo sapiens, UniProt P51679); test: as §3
T7 sequence (P51679 whole entry): T6 sequence (whole entry)

[8] = target: C-C chemokine receptor type 8 (Homo sapiens, UniProt P51685); test: Binding affinity to CCR8
C-C chemokine receptor type 8, sequence (P51685 whole entry): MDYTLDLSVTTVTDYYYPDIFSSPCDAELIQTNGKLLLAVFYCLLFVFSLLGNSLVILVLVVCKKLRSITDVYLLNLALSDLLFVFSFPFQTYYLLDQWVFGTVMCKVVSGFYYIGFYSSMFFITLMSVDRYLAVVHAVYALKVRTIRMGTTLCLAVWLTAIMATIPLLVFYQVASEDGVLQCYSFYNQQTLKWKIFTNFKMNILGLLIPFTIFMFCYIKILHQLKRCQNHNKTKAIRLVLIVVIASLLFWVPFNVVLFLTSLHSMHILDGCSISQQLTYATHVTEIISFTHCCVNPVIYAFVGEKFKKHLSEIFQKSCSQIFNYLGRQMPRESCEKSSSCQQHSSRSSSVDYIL

[9] = target: T1, C-C chemokine receptor type 2; test: Antagonist activity against CCR2 assessed as inhibition of MCP1-induced calcium flux in human monocytes; assay type: functional, cell-based
[10] = target: T1, C-C chemokine receptor type 2; test: Binding affinity to CCR2 in human monocytes; assay type: cell-based
In short: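 Competition binding on human monocytes (2 × 10⁵ cells) incubated with ¹²⁵I-hMCP-1 (20–50 pM; 2200 Ci/mmol) and a range of unlabeled competitor concentrations. Buffer: 50 mM HEPES, 5 mM MgCl₂, 1 mM CaCl₂, pH 7.4, for 60 min at room temperature. Stopped by filtration through PEI-presoaked GF/B filters, washed with 25 mM HEPES pH 7.5 / 500 mM NaCl. Reported as IC50.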

Monocyte [11] = test: Inhibition of MCP1-induced chemotaxis of human monocytes; assay type: functional, cell-based
In short: (§4)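 Human monocytes loaded with Calcein-AM in Hanks' buffer with 0.01% BSA, 37 °C, 30 min, then washed and resuspended in phenol red-free RPMI 1640 with 0.01% BSA. Migration toward MCP-1 measured in disposable 96-well chemotaxis plates (5.7 mm diameter wells), 1.5 × 10⁵ cells/well.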

[12] = Oral bioavailability in rat; assay type: ADME, organism-based; conditions: in vivo
[13] = Clearance in rat; assay type: ADME, organism-based; conditions: in vivo
[14] = Half life in rat; assay type: ADME, organism-based; conditions: in vivo
[15] = Portal level in rat at 3 mg/kg, po after 1 hr; assay type: ADME, organism-based; parameters: dose 3 mg/kg, route oral; conditions: portal vein (blood or plasma not stated), read-out: Activity
In short: (§5)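 Rats dosed orally at 3 mg/kg; drug levels in portal and systemic blood sampled at several time points to assess first-pass metabolism.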

Rattus norvegicus = test: Systemic level in rat at 3 mg/kg, po; assay type: ADME, organism-based; parameters: dose 3 mg/kg, route oral; conditions: in vivo; in short: as §5
Substance-P receptor = Substance-P receptor (Homo sapiens, UniProt P25103); test: Binding affinity to human NK1 receptor
Substance-P receptor, sequence (P25103 whole entry): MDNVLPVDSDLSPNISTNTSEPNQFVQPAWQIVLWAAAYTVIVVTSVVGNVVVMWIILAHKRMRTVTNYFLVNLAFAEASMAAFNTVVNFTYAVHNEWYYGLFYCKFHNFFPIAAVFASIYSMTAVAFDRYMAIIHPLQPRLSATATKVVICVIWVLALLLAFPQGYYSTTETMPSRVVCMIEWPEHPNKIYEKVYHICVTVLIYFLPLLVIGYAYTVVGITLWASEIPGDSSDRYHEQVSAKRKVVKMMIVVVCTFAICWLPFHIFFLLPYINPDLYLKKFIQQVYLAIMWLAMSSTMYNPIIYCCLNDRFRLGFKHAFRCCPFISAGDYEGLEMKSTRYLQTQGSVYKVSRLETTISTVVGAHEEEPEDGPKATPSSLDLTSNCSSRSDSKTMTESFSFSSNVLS

[16] = target: T8, Neuromedin-K receptor (Homo sapiens) (UniProt P29371); test: (§6) Binding affinity to human NK3 receptor
T8 sequence (whole entry): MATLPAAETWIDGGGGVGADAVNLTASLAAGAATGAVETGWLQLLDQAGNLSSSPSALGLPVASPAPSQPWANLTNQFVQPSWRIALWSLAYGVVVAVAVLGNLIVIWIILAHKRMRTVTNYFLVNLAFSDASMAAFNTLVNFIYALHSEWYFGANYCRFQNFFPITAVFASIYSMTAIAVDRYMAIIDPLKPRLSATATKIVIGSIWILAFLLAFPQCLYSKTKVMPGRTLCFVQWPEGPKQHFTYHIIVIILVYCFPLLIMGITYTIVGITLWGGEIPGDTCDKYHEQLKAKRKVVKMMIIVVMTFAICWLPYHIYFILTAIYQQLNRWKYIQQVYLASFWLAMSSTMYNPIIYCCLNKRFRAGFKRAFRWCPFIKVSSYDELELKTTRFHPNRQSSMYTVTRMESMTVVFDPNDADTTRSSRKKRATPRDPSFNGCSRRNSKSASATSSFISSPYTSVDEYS

Neuromedin-K receptor = target: T9, Neuromedin-K receptor (Homo sapiens, UniProt P29371); test: as §6
T9 sequence (P29371 whole entry): T8 sequence (whole entry)

[17] = target: T10, Substance-K receptor (Homo sapiens) (UniProt P21452); test: (§7) Binding affinity to human NK2 receptor
T10 sequence (whole entry): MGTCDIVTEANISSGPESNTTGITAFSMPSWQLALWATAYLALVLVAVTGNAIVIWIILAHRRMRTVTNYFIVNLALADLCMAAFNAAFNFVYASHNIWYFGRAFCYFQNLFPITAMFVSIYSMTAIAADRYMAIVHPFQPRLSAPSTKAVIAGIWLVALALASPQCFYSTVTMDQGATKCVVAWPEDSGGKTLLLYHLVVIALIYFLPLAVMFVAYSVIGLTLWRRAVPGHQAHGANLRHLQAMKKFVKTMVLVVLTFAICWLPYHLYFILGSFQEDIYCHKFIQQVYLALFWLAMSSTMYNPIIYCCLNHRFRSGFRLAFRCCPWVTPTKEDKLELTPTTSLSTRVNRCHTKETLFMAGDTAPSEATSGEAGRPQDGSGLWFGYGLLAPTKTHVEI

Substance-K receptor = target: T11, Substance-K receptor (Homo sapiens, UniProt P21452); test: as §7
T11 sequence (P21452 whole entry): T10 sequence (whole entry)

[18] = target: C-C chemokine receptor type 5 (Homo sapiens, UniProt P51681)
C-C chemokine receptor type 5, sequence (P51681 whole entry): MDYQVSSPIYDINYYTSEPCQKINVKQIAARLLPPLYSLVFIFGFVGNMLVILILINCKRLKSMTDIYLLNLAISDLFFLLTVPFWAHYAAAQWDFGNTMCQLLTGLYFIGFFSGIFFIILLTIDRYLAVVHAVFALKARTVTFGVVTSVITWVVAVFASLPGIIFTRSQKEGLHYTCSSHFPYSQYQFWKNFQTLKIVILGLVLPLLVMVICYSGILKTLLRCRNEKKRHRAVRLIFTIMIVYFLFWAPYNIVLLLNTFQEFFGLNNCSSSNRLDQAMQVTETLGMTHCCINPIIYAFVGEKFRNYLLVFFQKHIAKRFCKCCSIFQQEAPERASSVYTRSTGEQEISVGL

Monocyte [19] = test: Inhibition of MCP1-induced chemotaxis of human monocytes at 10 uM; assay type: functional; in short: as §4

T1 sequence (P41597 whole entry): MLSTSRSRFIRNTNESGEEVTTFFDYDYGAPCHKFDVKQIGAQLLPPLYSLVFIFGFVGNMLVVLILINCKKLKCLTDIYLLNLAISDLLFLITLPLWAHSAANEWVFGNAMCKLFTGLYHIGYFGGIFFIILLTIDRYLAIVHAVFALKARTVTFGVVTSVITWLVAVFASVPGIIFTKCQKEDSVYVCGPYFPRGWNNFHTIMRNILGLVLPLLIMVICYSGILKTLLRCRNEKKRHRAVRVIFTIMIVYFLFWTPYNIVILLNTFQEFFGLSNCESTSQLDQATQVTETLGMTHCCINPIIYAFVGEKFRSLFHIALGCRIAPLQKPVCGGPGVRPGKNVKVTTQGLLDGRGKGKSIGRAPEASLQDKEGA

IC50 [1]: 39 nM | Activity [2]: -19% | IC50 [3]: > 1000 nM | Activity [4]: 2% | IC50 [5]: > 1000 nM | Activity [6]: 6% | IC50 [7]: > 2000 nM | Activity [8]: 15% | IC50 [8]: > 1000 nM | IC50 [9]: 50 nM | IC50 [10]: 30 nM | IC50 (Monocyte [11]): 9.6 nM | bioavailability [12]: 4.5% | clearance [13]: 80 mL/min/kg | half-life [14]: 1.8 h | concentration at 1 h [15]: > 300 ng/mL | Activity (Rattus norvegicus): < 20 ng/mL | Activity (Substance-P receptor): 31% | IC50 (Substance-P receptor): > 100 nM | Activity [16]: 10% | IC50 (Neuromedin-K receptor): > 1000 nM | Activity [17]: 20% | IC50 (Substance-K receptor): > 1000 nM | IC50 [18]: > 1000 nM
SMILES: O=C(NCc1cc(C(F)(F)F)cc(C(F)(F)F)c1)[C@@H](NCCN1CCCCC1)c1ccsc1

SMILES: CN(CCN1CCCCC1)c1ccc(-c2nc3cc(Cl)c(Cl)cc3[nH]2)cc1
inhibition at 10 µM (Monocyte [19]): 100%
